In assay [1] the test system is Candida albicans. Put plainly: Inhibitory effect on Candida albicans wild type YEM14 Strain. Type of assay: functional. A digest of the protocol:
(§1)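 MICs were determined by serial dilution in RPMI medium. MIC is the lowest concentration giving culture turbidity ≤20% of the control culture.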

For assay [2], the system named is Nakaseomyces glabratus. Put plainly: Inhibitory effect on Candida glabrata YEM216 pCDR1pCDR2pBEN YEM75 WT Strain. Type of assay: functional. The method, boiled down:
(§2)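 For C. glabrata strains, MICs were determined by serial dilution in RPMI medium and read after 48 h. MIC is the lowest concentration giving turbidity ≤20% of the control culture.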

The target in assay [3] is T1, Dihydrofolate reductase (Rattus norvegicus, UniProt Q920D2).
T1 sequence (Q920D2 whole entry): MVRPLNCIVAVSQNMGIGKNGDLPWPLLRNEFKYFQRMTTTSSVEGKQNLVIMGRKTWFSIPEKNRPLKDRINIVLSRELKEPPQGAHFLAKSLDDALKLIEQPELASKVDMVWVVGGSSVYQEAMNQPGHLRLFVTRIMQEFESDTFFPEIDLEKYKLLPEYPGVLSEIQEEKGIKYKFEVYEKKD
The assay can be described thus: (§3) Inhibitory activity against cell free dihydrofolate reductase (DHFR) from rat. Particulars: read-out: I50.

The subject of assay [4] is Nakaseomyces glabratus. The assay can be described thus: Inhibitory effect on Candida glabrata YEM75 WT Strain. The assay is classed as functional. A digest of the protocol: as §2
The test system of assay [5] is Candida albicans. Put plainly: Inhibitory effect on Candida albicans YEM12 Strain. Type of assay: functional. A digest of the protocol: as §1
In assay [6] the test system is Candida albicans. Put plainly: Inhibitory effect on Candida albicans YEM13 BENup Strain. Type of assay: functional. The method, boiled down: as §1
Assay [7] relates to Candida albicans. The assay can be described thus: Inhibitory effect on Candida albicans YEM27 quad deletion Strain. Type of assay: functional. A digest of the protocol: as §1
Assay [8] concerns Candida albicans. The assay can be described thus: Inhibitory effect on Candida albicans YEM15 CDR1CDR2up Strain. The assay is classed as functional. A digest of the protocol: as §1
The test system of assay [9] is Nakaseomyces glabratus. The assay can be described thus: Inhibitory effect on Candida glabrata YEM88 CgCDR1 CgCDR2up Strain. Type of assay: functional. A digest of the protocol: as §2
The subject of assay [10] is Candida albicans. Put plainly: Inhibitory effect on Candida albicans wild type YEM30 Strain. The assay is classed as functional. A digest of the protocol: as §1
Assay [11] deals with T2, Dihydrofolate reductase (Candida albicans, UniProt P22906).
T2 sequence (P22906 whole entry): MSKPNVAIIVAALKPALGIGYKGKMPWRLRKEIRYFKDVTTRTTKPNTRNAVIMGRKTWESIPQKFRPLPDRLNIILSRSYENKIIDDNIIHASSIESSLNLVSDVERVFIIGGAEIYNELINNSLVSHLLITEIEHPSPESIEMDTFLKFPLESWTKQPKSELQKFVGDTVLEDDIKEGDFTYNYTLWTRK
The assay can be described thus: Inhibitory activity against cell free dihydrofolate reductase (DHFR) from Candida albicans. Particulars: read-out: I50.

A short description of assay [12]: Inhibitory activity against dihydropteroic acid synthase (SYN) from Mycobacterium lufu (DDS sensitive). The note with it: read-out: I50.
In assay [13] the target is T3, Dihydropteroate synthetase, putative (Plasmodium berghei str. ANKA) (UniProt A0A113T0T6).
T3 sequence (whole entry): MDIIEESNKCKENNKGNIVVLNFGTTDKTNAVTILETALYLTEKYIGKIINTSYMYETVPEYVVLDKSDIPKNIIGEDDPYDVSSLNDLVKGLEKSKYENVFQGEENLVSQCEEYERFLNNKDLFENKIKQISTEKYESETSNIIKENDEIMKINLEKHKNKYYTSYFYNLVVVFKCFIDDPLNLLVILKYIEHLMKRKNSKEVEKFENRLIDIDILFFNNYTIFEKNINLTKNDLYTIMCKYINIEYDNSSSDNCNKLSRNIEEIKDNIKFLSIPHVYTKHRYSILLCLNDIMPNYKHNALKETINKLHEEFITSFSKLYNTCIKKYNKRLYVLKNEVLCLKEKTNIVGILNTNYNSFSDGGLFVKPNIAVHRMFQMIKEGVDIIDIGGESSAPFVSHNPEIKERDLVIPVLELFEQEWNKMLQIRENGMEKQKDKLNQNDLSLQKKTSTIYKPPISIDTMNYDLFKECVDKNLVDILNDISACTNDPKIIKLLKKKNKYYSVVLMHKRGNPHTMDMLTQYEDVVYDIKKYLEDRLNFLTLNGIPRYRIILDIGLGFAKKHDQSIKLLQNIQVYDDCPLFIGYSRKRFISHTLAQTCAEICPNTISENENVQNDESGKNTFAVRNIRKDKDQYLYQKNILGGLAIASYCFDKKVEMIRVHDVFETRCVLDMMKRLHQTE
The assay can be described thus: Inhibitory activity against dihydropteroic acid synthase (SYN) from Plasmodium berghei.

Assay [14] is described as follows: Inhibitory activity against dihydropteroic acid synthase (SYN) from Escherichia coli. The note with it: read-out: I50.
Assay [15] can be described thus: Inhibitory activity against dihydropteroic acid synthase (SYN) from Mycobacterium lufu (DDS resistant). The note with it: read-out: I50.
Assay [16] has as its target Dihydrofolate reductase (Mycobacterium lufu). The assay can be described thus: Inhibitory activity against cell free dihydrofolate reductase (DHFR) from Mycobacterium lufu.
Assay [17] deals with T1, Dihydrofolate reductase. The assay is described as §3. The note with it: read-out: I50. A digest of the protocol:
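Commercially sourced rat DHFR was preincubated 5 min at 25 °C with 0.1 mM NADPH and varying inhibitor in 0.1 M Tris, pH 7.24. The reaction was started with 0.03 mM dihydrofolate and followed as the fall in absorbance at 340 nm over time. I50 was taken as the inhibitor concentration halving reaction velocity, fitted by nonlinear regression.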
This is another data set of the same source.

Assay [18] can be described thus: Inhibitory activity against dihydropteroic acid synthase (SYN) from candida albicans. Particulars: read-out: I50. The method, boiled down:
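Partially purified SYN extract was prepared from C. albicans ATCC 11651 and incubated with sulfones at pH 8.4. Periodic samples were quenched with trichloroacetic acid, and folate formed was quantified by bioassay with folate-requiring Streptococcus faecium. I50 is the concentration giving a 50% decrease in dihydropteroic acid production versus the uninhibited control.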

Assay [19] has as its system Nakaseomyces glabratus. The assay can be described thus: IInhibitory effect on Candida glabrata YEM75 WT Strain. The assay is classed as functional. A digest of the protocol:
as §2

In brackets after ≈: the same amount, converted by molar mass. A value given as a limit tells only on which side of the number the result lay.

In general, MIC refers to the lowest concentration that inhibits growth of the organism. A low value points to a more susceptible organism. Consider `COc1cc(Cc2cnc(N)nc2N)ccc1OCCCCN1C(=O)c2ccccc2C1=O`, for which the minimum inhibitory concentration (MIC) against Candida albicans [1], with Nakaseomyces glabratus [2], in the assay with Nakaseomyces glabratus [4], with Candida albicans [5], in the assay on Candida albicans [6] and against Candida albicans [7] was above 64 µg/mL each time. Besides, the minimum inhibitory concentration (MIC) with Candida albicans [8], against Nakaseomyces glabratus [9] and in the assay on Candida albicans [10] was above 64 µg/mL throughout. The values for the IC50 on Dihydrofolate reductase [3] and on Dihydrofolate reductase [11] were 1810 nM and 31 nM, respectively.

For `NNC(=O)c1ccc(S(=O)(=O)c2ccc(N)cc2)cc1`, the figures for the IC50 in assay [12], in [14] and in assay [15] were 12.7 µM, 155 µM and 9.6 µM, respectively. The compound further displayed an I50 in assay [13] of 76.5 µM.

As for `Nc1ncc(NCc2ccccc2)c(N)n1`, the IC50 was 58200 nM at Dihydrofolate reductase [3] and 7940 nM at Dihydrofolate reductase [11]. The compound further registered an I50 in assay [16] of 105 uM l-1.

For the compound `COc1cc(OC)cc(N2C3CCC2CC(c2cnc(N)nc2N)C3)c1` (configuration not stated), the minimal inhibitory concentration (MIC) against Candida albicans [1] was 64 µg/mL (≈ 180 µM); in the assay with Nakaseomyces glabratus [2], 4 µg/mL (≈ 11.3 µM); in the assay on Nakaseomyces glabratus [4], 4 µg/mL (≈ 11.3 µM); in the assay with Candida albicans [5] it was 16 µg/mL (≈ 45 µM); against Candida albicans [6], above 64 µg/mL; with Candida albicans [7] it was 1 µg/mL (≈ 2.81 µM). The values for the minimum inhibitory concentration (MIC) in the assay on Candida albicans [8], with Nakaseomyces glabratus [9] and in the assay with Candida albicans [10] were above 64 µg/mL, 32 µg/mL (≈ 90 µM) and 32 µg/mL (≈ 90 µM), respectively. The IC50 at Dihydrofolate reductase [17] was 84 nM; at Dihydrofolate reductase [11], 26 nM.

As for `Nc1ncc(OCc2cccc3ccccc23)c(N)n1`, the MIC against Candida albicans [1] was above 64 µg/mL; with Nakaseomyces glabratus [2], 16 µg/mL (≈ 60.1 µM); against Nakaseomyces glabratus [4] it was 16 µg/mL (≈ 60.1 µM); with Candida albicans [5], 32 µg/mL (≈ 120 µM); in the assay on Candida albicans [6], above 64 µg/mL; against Candida albicans [7], 32 µg/mL (≈ 120 µM). For the same compound, the MIC against Candida albicans [8] was above 64 µg/mL; in the assay on Nakaseomyces glabratus [9], 64 µg/mL (≈ 240 µM); in the assay on Candida albicans [10] it was above 64 µg/mL. The IC50 on Dihydrofolate reductase [3] was 2630 nM; at Dihydrofolate reductase [11], 430 nM.

Regarding `COc1ccc(Cc2cnc(N)nc2N)cc1OCCCCN1C(=O)c2ccccc2C1=O`, the MIC in the assay with Candida albicans [1], in the assay with Nakaseomyces glabratus [2], with Nakaseomyces glabratus [4], against Candida albicans [5], in the assay with Candida albicans [6] and in the assay with Candida albicans [7] was above 64 µg/mL in each case. The minimum inhibitory concentration (MIC) with Candida albicans [8], in the assay with Nakaseomyces glabratus [9] and against Candida albicans [10] was above 64 µg/mL in each case. Also, the IC50 on Dihydrofolate reductase [3] was 1760 nM; at Dihydrofolate reductase [11], 61 nM.

For `Nc1ccc(S(=O)(=O)c2ccc(O)cc2)cc1`, the IC50 in [12] is 1.5 µM; in assay [18], 2400 nM; in assay [14], 34.9 µM; in assay [15] it was 1.61 µM. Also, the I50 in assay [13] turned out to be 32.2 µM.

For `COc1cc(Cc2cnc(N)nc2N)ccc1OCCNc1ccc(S(=O)(=O)c2ccc(N)cc2)cc1`, the MIC in the assay with Candida albicans [1], against Nakaseomyces glabratus [2], in the assay with Nakaseomyces glabratus [19], in the assay with Candida albicans [5], against Candida albicans [6] and in the assay on Candida albicans [7] was above 64 µg/mL each time. For the same compound, the MIC against Candida albicans [8], against Nakaseomyces glabratus [9] and in the assay with Candida albicans [10] was above 64 µg/mL throughout. Moreover, the IC50 on Dihydrofolate reductase [3] came to 7230 nM; at Dihydrofolate reductase [11] it was 340 nM.
